Measured values reported in ChEMBL document CHEMBL1157421, “Tenacigenin B derivatives reverse P-glycoprotein-mediated multidrug resistance inHepG2/Dox cells” (J Nat Prod, 2008).
The source made the active and inactive calls. The calls are words filed in the database; no cut-off is given here.

Columns and labels:
[1] = Effect on doxorubicin-induced cell cycle arrest in multidrug resistance human HepG2/Dox cells assessed as accumulation in G2/M phase at 5 ug/ml; assay type: functional
Summary of the method: (§1)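 Flow-cytometric cell-cycle profiling. About 2 × 10^5 cells were seeded per dish and left overnight, then exposed to medium with or without drug for 48 h. Cells were fixed in 70% EtOH at -20 °C overnight and treated with RNase A (100 µg/mL, 37 °C, 30 min). They were then stained with propidium iodide (40 µg/mL final) at room temperature for 5-10 min and read on a FACSCalibur.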

[2] = Growth inhibition of multidrug resistant human HepG2/Dox cells at 80 uM; assay type: functional
Summary of the method: (§2)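 SRB growth assay. HepG2 and HepG2/Dox cells were grown in RPMI 1640 with 10% FBS at 37 °C and 5% CO2; resistant cells were kept drug-free for at least 7 days before use. IC50 was taken from the SRB assay, with at least three repeats, reported as mean ± SD.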

[3] = Effect on doxorubicin-induced cell cycle arrest in multidrug resistance human HepG2/Dox cells assessed as accumulation in S phase at 20 ug/ml; assay type: functional; summary of the method: as §1
HepG2 [4] = test: Reversal of P-glycoprotein-mediated drug resistance in human HepG2 cells assessed as increase in sensitivity at 25.2 uM in presence of puromycin; assay type: cell-based
Summary of the method: (§3)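 SRB growth-inhibition assay in HepG2 or doxorubicin-selected Pgp-overexpressing HepG2/Dox cells. Cells grown in RPMI 1640 with 10% FBS at 37 °C, 5% CO2. HepG2/Dox cells kept in 1.2 µM doxorubicin and grown drug-free for at least 7 days before use. IC50 of anticancer drug determined with or without modulator. Sensitivity fold = IC50 ratio. At least three repeats, mean ± SD.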

HepG2/Dox [5] = test: Reversal of P-glycoprotein-mediated multidrug resistance in human HepG2/Dox cells assessed as increase in sensitivity at 12.6 uM in presence of puromycin; assay type: cell-based; summary of the method: as §3
[6] = Cell cycle arrest in multidrug resistant human HepG2/Dox cells assessed as accumulation in subG1 phase at 20 ug/ml; assay type: functional, cell-based; summary of the method: as §1
HepG2/Dox [7] = test: Reversal of P-glycoprotein-mediated multidrug resistance in human HepG2/Dox cells assessed as increase in sensitivity at 12.6 uM in presence of paclitaxel; assay type: cell-based; summary of the method: as §3
HepG2/Dox [8] = test: Reversal of P-glycoprotein-mediated multidrug resistance in human HepG2/Dox cells assessed as increase in sensitivity at 12.6 uM in presence of vinblastine; assay type: cell-based; summary of the method: as §3
[9] = Increase in doxorubicin uptake in multidrug resistance human HepG2/Dox cells assessed as cellular fluorescence at 10 ug/ml; assay type: functional
Summary of the method: (§4)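 Doxorubicin accumulation. About 1 × 10^6 HepG2/Dox cells in medium were given 10 µM doxorubicin with or without test agent and held at 37 °C for 40 min. Cells were washed in ice-cold PBS and fluorescence was read by flow cytometry. Increase (%) = 100 × (FT − FC)/FC; verapamil 10 µM served as positive control. Three experiments, mean ± SD.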

[10] = Effect on doxorubicin-induced cell cycle arrest in multidrug resistance human HepG2/Dox cells assessed as accumulation in subG1 phase at 20 ug/ml; assay type: functional; summary of the method: as §1
[11] = Cell cycle arrest in multidrug resistant human HepG2/Dox cells assessed as accumulation in S phase at 20 ug/ml; assay type: functional, cell-based; summary of the method: as §1
[12] = Increase in doxorubicin uptake in multidrug resistance human HepG2/Dox cells assessed as cellular fluorescence at 20 ug/ml; assay type: functional; summary of the method: as §4
HepG2 [13] = test: Reversal of P-glycoprotein-mediated drug resistance in human HepG2 cells assessed as increase in sensitivity at 25.2 uM in presence of paclitaxel; assay type: cell-based; summary of the method: as §3
HepG2/Dox [14] = test: Effect on P-glycoprotein expression in multidrug resistance human HepG2/Dox cells at 20 ug/ml after 72 hrs; assay type: functional, cell-based
Summary of the method: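 Western blot for Pgp. HepG2/Dox cells were incubated with 0, 5, 10 or 20 µg/mL test agent for 72 h, with untreated HepG2 as comparator. Lysates (50 µg total protein) were resolved on 10% SDS-PAGE and Pgp was detected by antibody labeling.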

[15] = Cell cycle arrest in multidrug resistant human HepG2/Dox cells assessed as accumulation in G0/G1 phase at 20 ug/ml; assay type: functional, cell-based; summary of the method: as §1
[16] = Effect on doxorubicin-induced cell cycle arrest in multidrug resistance human HepG2/Dox cells assessed as accumulation in subG1 phase at 10 ug/ml; assay type: functional; summary of the method: as §1
[17] = Effect on doxorubicin-induced cell cycle arrest in multidrug resistance human HepG2/Dox cells assessed as accumulation in G0/G1 phase at 10 ug/ml; assay type: functional; summary of the method: as §1
HepG2/Dox [18] = test: Reversal of P-glycoprotein-mediated multidrug resistance in human HepG2/Dox cells assessed as increase in sensitivity at 25.2 uM in presence of doxorubicin; assay type: cell-based; summary of the method: as §3
HepG2/Dox [19] = test: Reversal of P-glycoprotein-mediated multidrug resistance in human HepG2/Dox cells assessed as increase in sensitivity at 25.2 uM in presence of vinblastine; assay type: cell-based; summary of the method: as §3
[20] = Effect on doxorubicin-induced cell cycle arrest in multidrug resistance human HepG2/Dox cells assessed as accumulation in G2/M phase at 20 ug/ml; assay type: functional; summary of the method: as §1
[21] = Effect on doxorubicin-induced cell cycle arrest in multidrug resistance human HepG2/Dox cells assessed as accumulation in G0/G1 phase at 20 ug/ml; assay type: functional; summary of the method: as §1
HepG2 [22] = test: Growth inhibition of doxorubicin-sensitive human HepG2 cells at 80 uM; assay type: functional; summary of the method: as §2
[23] = Effect on doxorubicin-induced cell cycle arrest in multidrug resistance human HepG2/Dox cells assessed as accumulation in G2/M phase at 10 ug/ml; assay type: functional; summary of the method: as §1
HepG2/Dox [24] = test: Reversal of P-glycoprotein-mediated multidrug resistance in human HepG2/Dox cells assessed as increase in sensitivity at 25.2 uM in presence of paclitaxel; assay type: cell-based; summary of the method: as §3
HepG2 [25] = test: Reversal of P-glycoprotein-mediated drug resistance in human HepG2 cells assessed as increase in sensitivity at 25.2 uM in presence of doxorubicin; assay type: cell-based; summary of the method: as §3
HepG2/Dox [26] = test: Inhibition of Pgp-mediated Rh123 accumulation in multidrug resistance human HepG2/Dox cells at 40 ug/ml; assay type: cell-based
Summary of the method: (§5)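 Rh-123 efflux. About 1 × 10^6 HepG2/Dox cells were loaded with 5 µg/mL Rh-123 at 37 °C for 1 h and washed in ice-cold PBS. They then effluxed for 1 h at 37 °C in dye-free medium with 0-80 µg/mL test agent, and retained fluorescence was read by flow cytometry. Percentage increase over control was calculated; verapamil 15 µM served as positive control. Three experiments, mean ± SD.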

[27] = Effect on doxorubicin-induced cell cycle arrest in multidrug resistance human HepG2/Dox cells assessed as accumulation in S phase at 5 ug/ml; assay type: functional; summary of the method: as §1
HepG2 [28] = test: Reversal of P-glycoprotein-mediated drug resistance in human HepG2 cells assessed as increase in sensitivity at 25.2 uM in presence of vinblastine; assay type: cell-based; summary of the method: as §3
[29] = Increase in doxorubicin uptake in multidrug resistance human HepG2/Dox cells assessed as cellular fluorescence at 40 ug/ml; assay type: functional; summary of the method: as §4
[30] = Effect on doxorubicin-induced cell cycle arrest in multidrug resistance human HepG2/Dox cells assessed as accumulation in G0/G1 phase at 5 ug/ml; assay type: functional; summary of the method: as §1
HepG2/Dox [31] = test: Reversal of P-glycoprotein-mediated multidrug resistance in human HepG2/Dox cells assessed as increase in sensitivity at 25.2 uM in presence of puromycin; assay type: cell-based; summary of the method: as §3
HepG2/Dox [32] = test: Inhibition of Pgp-mediated Rh123 accumulation in multidrug resistance human HepG2/Dox cells at 80 ug/ml; assay type: cell-based; summary of the method: as §5
[33] = Effect on doxorubicin-induced cell cycle arrest in multidrug resistance human HepG2/Dox cells assessed as accumulation in subG1 phase at 5 ug/ml; assay type: functional; summary of the method: as §1
[34] = Effect on doxorubicin-induced cell cycle arrest in multidrug resistance human HepG2/Dox cells assessed as accumulation in S phase at 10 ug/ml; assay type: functional; summary of the method: as §1
[35] = Cell cycle arrest in multidrug resistant human HepG2/Dox cells assessed as accumulation in G2/M phase at 20 ug/ml; assay type: functional, cell-based; summary of the method: as §1
HepG2/Dox [36] = test: Reversal of P-glycoprotein-mediated multidrug resistance in human HepG2/Dox cells assessed as increase in sensitivity at 12.6 uM in presence of doxorubicin; assay type: cell-based; summary of the method: as §3

C/C=C(\C)C(=O)O[C@@H]1[C@@H](OC(C)=O)[C@]2(C)[C@H](C(C)=O)CC[C@@]23O[C@]32CC[C@H]3C[C@@H](O[C@H]4C[C@@H](OC)[C@H](O[C@@H]5O[C@H](C)[C@@H](O)[C@@H](OC)[C@H]5O)[C@@H](C)O4)CC[C@]3(C)[C@@H]12 [TENACISSIMOSIDE A]
Activity [1]: 44.2%
inhibition at 80 µM [2]: 50%
Activity [3]: 5.1%
Ratio IC50 (HepG2 [4]): 1.1
Ratio IC50 (HepG2/Dox [5]): 7
Activity [6]: 3%
Ratio IC50 (HepG2/Dox [7]): 4.7
Ratio IC50 (HepG2/Dox [8]): 2.4
Activity [9]: 18%
Activity [10]: 7.6%
Activity [11]: 7.2%
Activity [12]: 28%
Ratio IC50 (HepG2 [13]): 1.1
Activity (HepG2/Dox [14]): inactive
Activity [15]: 49.3%
Activity [16]: 3.5%
Activity [17]: 24.9%
Ratio IC50 (HepG2/Dox [18]): 17.9
Ratio IC50 (HepG2/Dox [19]): 10
Activity [20]: 73%
Activity [21]: 8.9%
inhibition at 80 µM (HepG2 [22]): 50%
Activity [23]: 63.6%
Ratio IC50 (HepG2/Dox [24]): 5.8
Ratio IC50 (HepG2 [25]): 1.1
inhibition (HepG2/Dox [26]): 50%
Activity [27]: 6.8%
Ratio IC50 (HepG2 [28]): 1.1
Activity [29]: 41%
Activity [30]: 39.8%
Ratio IC50 (HepG2/Dox [31]): 11.2
inhibition (HepG2/Dox [32]): 90%
Activity [33]: 3.5%
Activity [34]: 6.3%
Activity [35]: 32%
Ratio IC50 (HepG2/Dox [36]): 7.8
